Active and inactive are the calls of the source. The rule behind the calls is not given here. Where only a bound is given, the exact number is not on record here.

The first assay relates to Rattus norvegicus. Briefly: Ratio of ovulated rats to total number of rats determined in a anti-ovulatory assay by administering 5 microg of compound; 0/8. The assay is classed as functional, organism-based.
For `CC(=O)Nc1ccc(C[C@H](NC(=O)[C@@H](NC=O)NC(=O)[C@@H](Cc2cccnc2)NC(=O)[C@@H](Cc2ccc(Cl)cc2)NC(=O)[C@@H](Cc2ccc3ccccc3c2)NC(C)=O)C(=O)N[C@H](Cc2ccc(NC(C)=O)cc2)C(=O)N[C@@H](CC(C)C)C(=O)N[C@@H](CCCCNC(C)C)C(=O)N2CCC[C@@H]2C(=O)N[C@H](C)C(N)=O)cc1` (single isomer, unassigned), the ov. rat/total entry was “Active”.

The next assay relates to Rattus norvegicus. The assay can be described thus: Ratio of ovulated rats to total number of rats determined in a anti-ovulatory assay by administering 2.5 microg of compound; 2/8. The assay is classed as functional, organism-based.
For `CC(=O)Nc1ccc(C[C@H](NC(=O)[C@H](CO)NC(=O)[C@@H](Cc2cccnc2)NC(=O)[C@@H](Cc2ccc(Cl)cc2)NC(=O)[C@@H](Cc2ccc3ccccc3c2)NC(C)=O)C(=O)N[C@@H](C(=O)N[C@@H](CC(C)C)C(=O)N[C@@H](CCCCNC(C)C)C(=O)N2CCC[C@@H]2C(=O)N[C@H](C)C(N)=O)N(C)C(=O)c2ccc(NC(C)=O)cc2)cc1` (mixture of isomers), the ov. rat/total result is “Partially active”.

Another assay concerns the target T1, Gonadotropin-releasing hormone receptor (Rattus norvegicus, UniProt P30969).
T1 sequence (P30969 whole entry): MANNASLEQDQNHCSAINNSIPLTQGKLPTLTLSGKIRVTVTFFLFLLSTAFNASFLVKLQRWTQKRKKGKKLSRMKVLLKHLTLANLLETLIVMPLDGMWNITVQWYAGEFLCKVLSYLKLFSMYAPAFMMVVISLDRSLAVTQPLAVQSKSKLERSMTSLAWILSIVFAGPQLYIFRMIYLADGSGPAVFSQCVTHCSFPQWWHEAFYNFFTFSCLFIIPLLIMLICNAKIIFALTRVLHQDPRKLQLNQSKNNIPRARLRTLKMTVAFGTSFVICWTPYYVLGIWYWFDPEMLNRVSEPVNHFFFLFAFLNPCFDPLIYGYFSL
The assay can be described thus: Inhibition of binding of radiolabeled histrelin to Gonadotropin-releasing hormone receptor (GnRHr) in rat pituitary gland membranes. The assay is classed as cell membranes, Membrane. A digest of the protocol: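 Rat anterior pituitary membranes (male and female glands equal numbers), homogenized in 0.32 M sucrose/aprotinin, 4000g pellet, diluted 15-fold in 10 mM Hepes, 0.2% BSA, pH 7.6. Filtration onto PEI-treated glass filters, scintillation counting. IC50 in nM, duplicate, n = 1.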
The IC50 is the concentration at which inhibition is half-maximal. As to `CC(=O)Nc1ccc(C[C@H](NC(=O)[C@H](CO)NC(=O)[C@@H](Cc2cccnc2)NC(=O)[C@@H](Cc2ccc(Cl)cc2)NC(=O)[C@@H](NC(C)=O)N(C)C(=O)c2ccc3ccccc3c2)C(=O)N[C@H](Cc2ccc(NC(C)=O)cc2)C(=O)N[C@@H](CC(C)C)C(=O)N[C@@H](CCCCNC(C)C)C(=O)N2CCC[C@H]2C(=O)N[C@H](C)C(N)=O)cc1` (single isomer, unassigned), the half-maximal inhibitory concentration (IC50) was found to be 0.3 nM. In the case of `CC(=O)Nc1ccc(C[C@H](NC(=O)[C@H](CO)NC(=O)[C@@H](Cc2cccnc2)NC(=O)[C@@H](Cc2ccc(Cl)cc2)NC(=O)[C@@H](Cc2ccc3ccccc3c2)NC(C)=O)C(=O)N[C@H](Cc2ccc(NC(C)=O)cc2)C(=O)N[C@@H](CC(C)C)C(=O)N[C@@H](CCCCNC(C)C)C(=O)N2CCC[C@H]2C(=O)N[C@@H](C)C(N)=O)cc1`, the half-inhibitory concentration (IC50) was found to be 0.38 nM. Take `CC(=O)Nc1ccc(C[C@H](NC(=O)[C@H](CO)NC(=O)[C@@H](Cc2cccnc2)NC(=O)[C@@H](Cc2ccc(Cl)cc2)NC(=O)[C@@H](Cc2ccc3ccccc3c2)NC(C)=O)C(=O)N[C@H](Cc2ccc(NC(C)=O)cc2)C(=O)N[C@H](C(=O)N[C@@H](CCCCNC(C)C)C(=O)N2CCC[C@H]2C(=O)N[C@H](C)C(N)=O)N(C)C(=O)C(C)C)cc1`: the 50% inhibitory concentration (IC50) stood at 0.53 nM. Regarding `CC(=O)Nc1ccc(C[C@H](NC(=O)[C@H](CO)NC(=O)[C@@H](Cc2cccnc2)NC(=O)[C@@H](Cc2ccc(Cl)cc2)NC(=O)[C@@H](Cc2ccc3ccccc3c2)NC(C)=O)C(=O)N[C@H](Cc2ccc(NC(C)=O)cc2)C(=O)N[C@@H](CC(C)C)C(=O)N[C@@H](CCCCNC(C)C)C(=O)N2CCC[C@H]2C(=O)N[C@H](C)C(N)=O)cc1`, the IC50 is 0.3 nM. On the same count and under the same terms, as for `CC(=O)Nc1ccc(C[C@H](NC(=O)[C@H](CO)NC(=O)[C@@H](Cc2cccnc2)NC(=O)[C@@H](Cc2ccc(Cl)cc2)NC(=O)[C@@H](Cc2ccc3ccccc3c2)NC(C)=O)C(=O)N[C@H](Cc2ccc(NC(C)=O)cc2)C(=O)N[C@@H](NC(C)=O)C(=O)N[C@@H](CCCCNC(C)C)C(=O)N2CCC[C@H]2C(=O)N[C@H](C)C(N)=O)cc1`, the figure is 5 nM; as for `CC(=O)Nc1ccc(C[C@H](NC(=O)[C@H](CO)NC(=O)[C@@H](NC(=O)c2ccncc2)NC(=O)[C@@H](Cc2ccc(Cl)cc2)NC(=O)[C@@H](Cc2ccc3ccccc3c2)NC(C)=O)C(=O)N[C@H](Cc2ccc(NC(C)=O)cc2)C(=O)N[C@@H](CC(C)C)C(=O)N[C@@H](CCCCNC(C)C)C(=O)N2CCC[C@H]2C(=O)N[C@H](C)C(N)=O)cc1` (single isomer, unassigned), 1.4 nM. Same read-out and setting: as for `CC(=O)Nc1ccc(C[C@H](NC(=O)[C@H](CO)NC(=O)[C@@H](Cc2cccnc2)NC(=O)[C@@H](Cc2ccc(Cl)cc2)NC(=O)[C@H](NC(C)=O)N(C)C(=O)c2ccc3ccccc3c2)C(=O)N[C@H](Cc2ccc(NC(C)=O)cc2)C(=O)N[C@@H](CC(C)C)C(=O)N[C@@H](CCCCNC(C)C)C(=O)N2CCC[C@H]2C(=O)N[C@H](C)C(N)=O)cc1`, the figure is 9.2 nM; as for `CC(=O)Nc1ccc(C[C@H](NC(=O)[C@H](CO)NC(=O)[C@H](NC(=O)c2cccnc2)NC(=O)[C@@H](Cc2ccc(Cl)cc2)NC(=O)[C@@H](Cc2ccc3ccccc3c2)NC(C)=O)C(=O)N[C@H](Cc2ccc(NC(C)=O)cc2)C(=O)N[C@@H](CC(C)C)C(=O)N[C@@H](CCCCNC(C)C)C(=O)N2CCC[C@H]2C(=O)N[C@H](C)C(N)=O)cc1`, 0.76 nM. Molecule `CC(=O)Nc1ccc(C[C@H](NC(=O)[C@@H](NC(=O)CO)NC(=O)[C@@H](Cc2cccnc2)NC(=O)[C@@H](Cc2ccc(Cl)cc2)NC(=O)[C@@H](Cc2ccc3ccccc3c2)NC(C)=O)C(=O)N[C@H](Cc2ccc(NC(C)=O)cc2)C(=O)N[C@@H](CC(C)C)C(=O)N[C@@H](CCCCNC(C)C)C(=O)N2CCC[C@H]2C(=O)N[C@H](C)C(N)=O)cc1` (single isomer, unassigned) registered an IC50 of 0.056 nM.

As for `CC(=O)Nc1ccc(C[C@H](NC(=O)[C@H](CO)NC(=O)[C@@H](Cc2cccnc2)NC(=O)[C@@H](Cc2ccc(Cl)cc2)NC(=O)[C@@H](Cc2ccc3ccccc3c2)NC(C)=O)C(=O)N[C@H](Cc2ccc(NC(C)=O)cc2)C(=O)N[C@@H](CC(C)C)C(=O)N[C@@H](CCCCNC(C)C)C(=O)N2CCC[C@H]2C(=O)N[C@@H](NC=O)C(N)=O)cc1` (single isomer, unassigned), the IC50 is 0.62 nM. The molecule `CC(=O)Nc1ccc(C[C@H](NC(=O)[C@H](NC(=O)[C@@H](Cc2cccnc2)NC(=O)[C@@H](Cc2ccc(Cl)cc2)NC(=O)[C@@H](Cc2ccc3ccccc3c2)NC(C)=O)N(C)C=O)C(=O)N[C@H](Cc2ccc(NC(C)=O)cc2)C(=O)N[C@@H](CC(C)C)C(=O)N[C@@H](CCCCNC(C)C)C(=O)N2CCC[C@H]2C(=O)N[C@H](C)C(N)=O)cc1` (single isomer, unassigned) gave an IC50 of 0.9 nM. Molecule `CC(=O)Nc1ccc(C[C@H](NC(=O)[C@H](CO)NC(=O)[C@@H](Cc2cccnc2)NC(=O)[C@@H](Cc2ccc(Cl)cc2)NC(=O)[C@@H](Cc2ccc3ccccc3c2)NC(C)=O)C(=O)N[C@H](Cc2ccc(NC(C)=O)cc2)C(=O)N[C@@H](NC(=O)C(C)C)C(=O)N[C@@H](CCCCNC(C)C)C(=O)N2CCC[C@H]2C(=O)N[C@H](C)C(N)=O)cc1` displayed a half-inhibitory concentration (IC50) of 2 nM. For the molecule `CC(=O)Nc1ccc(C[C@H](NC(=O)[C@H](CO)NC(=O)[C@@H](Cc2cccnc2)NC(=O)[C@H](NC(=O)[C@@H](Cc2ccc3ccccc3c2)NC(C)=O)N(C)C(=O)c2ccc(Cl)cc2)C(=O)N[C@H](Cc2ccc(NC(C)=O)cc2)C(=O)N[C@@H](CC(C)C)C(=O)N[C@@H](CCCCNC(C)C)C(=O)N2CCC[C@H]2C(=O)N[C@H](C)C(N)=O)cc1`, the half-inhibitory concentration (IC50) was found to be 1.2 nM. For the molecule `CC(=O)Nc1ccc(C[C@H](NC(=O)[C@H](CO)NC(=O)[C@@H](Cc2cccnc2)NC(=O)[C@@H](NC(=O)[C@@H](Cc2ccc3ccccc3c2)NC(C)=O)N(C)C(=O)c2ccc(Cl)cc2)C(=O)N[C@H](Cc2ccc(NC(C)=O)cc2)C(=O)N[C@@H](CC(C)C)C(=O)N[C@@H](CCCCNC(C)C)C(=O)N2CCC[C@H]2C(=O)N[C@H](C)C(N)=O)cc1` (mixture of isomers), the IC50 amounted to 280 nM. Turning to `CC(=O)Nc1ccc(C[C@H](NC(=O)[C@H](CO)NC(=O)[C@@H](Cc2cccnc2)NC(=O)[C@@H](Cc2ccc(Cl)cc2)NC(=O)[C@H](Cc2ccc3ccccc3c2)NC(C)=O)C(=O)N[C@H](Cc2ccc(NC(C)=O)cc2)C(=O)N[C@@H](CC(C)C)C(=O)N[C@@H](CCCCNC(C)C)C(=O)N2CCC[C@H]2C(=O)N[C@H](C)C(N)=O)cc1`, the IC50 turned out to be 0.64 nM. For `CC(=O)Nc1ccc(C[C@H](NC(=O)[C@H](CO)NC(=O)[C@@H](Cc2cccnc2)NC(=O)[C@@H](Cc2ccc(Cl)cc2)NC(=O)[C@@H](NC(C)=O)NC(=O)c2ccc3ccccc3c2)C(=O)N[C@H](Cc2ccc(NC(C)=O)cc2)C(=O)N[C@@H](CC(C)C)C(=O)N[C@@H](CCCCNC(C)C)C(=O)N2CCC[C@H]2C(=O)N[C@H](C)C(N)=O)cc1`, the half-inhibitory concentration (IC50) is 3 nM. As for `CC(=O)Nc1ccc(C[C@H](NC(=O)[C@H](CO)NC(=O)[C@@H](Cc2cccnc2)NC(=O)[C@@H](NC(=O)c2cn[nH]c2N)NC(=O)[C@@H](Cc2ccc3ccccc3c2)NC(C)=O)C(=O)N[C@H](Cc2ccc(NC(C)=O)cc2)C(=O)N[C@@H](CC(C)C)C(=O)N[C@@H](CCCCNC(C)C)C(=O)N2CCC[C@H]2C(=O)N[C@H](C)C(N)=O)cc1` (single isomer, unassigned), the IC50 was over 1000 nM. In the case of `CC(=O)Nc1ccc(C[C@H](NC(=O)[C@H](CO)NC(=O)[C@@H](Cc2cccnc2)NC(=O)[C@@H](Cc2ccc(Cl)cc2)NC(=O)[C@@H](Cc2ccc3ccccc3c2)NC(C)=O)C(=O)N[C@H](Cc2ccc(NC(C)=O)cc2)C(=O)N[C@@H](CNC(=O)C(C)C)C(=O)N[C@@H](CCCCNC(C)C)C(=O)N2CCC[C@H]2C(=O)N[C@H](C)C(N)=O)cc1`, the IC50 was 2 nM.

`CC(=O)Nc1ccc(C[C@H](NC(=O)[C@H](CO)NC(=O)[C@@H](Cc2cccnc2)NC(=O)[C@@H](Cc2ccc(Cl)cc2)NC(=O)[C@@H](Cc2ccc3ccccc3c2)NC(C)=O)C(=O)N[C@H](Cc2ccc(NC(C)=O)cc2)C(=O)N[C@H](C(=O)N[C@@H](CCCCNC(C)C)C(=O)N2CCC[C@H]2C(=O)N[C@H](C)C(N)=O)N(C)C(C)=O)cc1` had a half-inhibitory concentration (IC50) of 1.7 nM. The molecule `CC(=O)Nc1ccc(C[C@H](NC(=O)[C@H](CO)NC(=O)[C@@H](NC(=O)[C@@H](Cc2ccc(Cl)cc2)NC(=O)[C@@H](Cc2ccc3ccccc3c2)NC(C)=O)N(C)C(=O)c2cccnc2)C(=O)N[C@H](Cc2ccc(NC(C)=O)cc2)C(=O)N[C@@H](CC(C)C)C(=O)N[C@@H](CCCCNC(C)C)C(=O)N2CCC[C@H]2C(=O)N[C@H](C)C(N)=O)cc1` (single isomer, unassigned) registered an IC50 of 36 nM.

For the origin of these results see ChEMBL document CHEMBL1130231, “Betidamino acid scan of the GnRH antagonist acyline” (J Med Chem, 1997).
